Assay outcomes: PubChem, The Scripps Research Institute Molecular Screening Center
In the library only some 3.4% were active in any assay of this set; here they are far more common.
TAAR1 agonist = human TAAR1 agonism; Q96RJ0; CHO RD-HGA16 TAAR1, Fluo-8 calcium fluorescence; vehicle wells 0%, saturating PEA agonist 100%; activation, % at 3 µM; actives 0.99% (n = 360,000); AID 624467;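 active means activation above the mean activation of all test compounds in the run plus 3 SD, cut at about 38% in these data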
Target sequence (Q96RJ0 whole entry, looked up): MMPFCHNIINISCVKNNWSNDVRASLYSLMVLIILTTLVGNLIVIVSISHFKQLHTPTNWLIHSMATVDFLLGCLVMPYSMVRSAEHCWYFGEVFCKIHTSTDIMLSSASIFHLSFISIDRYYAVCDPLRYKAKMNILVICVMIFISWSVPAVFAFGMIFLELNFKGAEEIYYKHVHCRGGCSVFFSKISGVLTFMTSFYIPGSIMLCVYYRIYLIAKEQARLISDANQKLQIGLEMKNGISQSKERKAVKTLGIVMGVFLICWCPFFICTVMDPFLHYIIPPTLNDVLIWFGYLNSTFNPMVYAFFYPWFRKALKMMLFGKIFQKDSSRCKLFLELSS
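Benchmarks: low control DMSO, high control PEA (EC100); System: CHO RD-HGA16 cells carrying human TAAR1 plus Gα16; Detection: Fluo-8 fluorescence, 5 s baseline then 140 s kinetic read; Schedule: 17-24 h plating, Fluo-8 75 min 37 °C, 30 min RT; Read-out basis: % activation from peak over basal fluorescence ratio, DMSO-to-PEA scaled.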
M1 antag = human CHRM1 antagonism | inhibition, % at 3 µM | CHO-K1 hM1, Fluo-8 calcium fluorescence, ACh EC80 antagonist | P11229 | actives 1.3% (n = 360,000);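 active means percent inhibition above its own plate's cutoff, namely the mean of that plate's compound wells plus 3 SD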;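 further: peak over basal fluorescence ratio during 140 s after agonist addition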
M1 PAM = positive allosteric modulators of human M1 muscarinic receptor | CHO-K1 hM1, Fluo-8 calcium fluorescence, ACh EC20; 0% = ACh EC20, 100% = maximal ACh | activation, % at 3 µM | actives 0.088% (n = 360,000) | AID 588819; in the data active means activation above about 19%, passing the limit was not always enough
TAAR1 antagonist = human TAAR1 antagonism. Q96RJ0. CHO RD-HGA16 TAAR1, Fluo-8 calcium fluorescence, antagonist. inhibition, % at 3 µM. actives 1.5% (n = 360,000). AID 624466;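 active means inhibition above a per-plate cutoff, the mean inhibition of test compounds on that plate plus 3 SD, cut at about 49% in these data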
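Assay system: CHO-derived RD-HGA16 cells stably expressing human TAAR1 plus Gα16. Timing: 140 s kinetic read after compound, 140 s after agonist. Technique: kinetic Fluo-8 calcium fluorescence measurement. Measure: % inhibition of agonist calcium response.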
CHRM1 agonist = activates human CHRM1 receptor; CHO-K1 hM1, Fluo-8 calcium fluorescence, agonist mode; 0% DMSO, 100% acetylcholine EC100; activation, % at 3 µM; actives 0.33% (n = 360,000); AID 588814;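 active means activation above the run's mean compound activation plus 3 SD, cut at about 16% in these data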;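 further: peak over basal fluorescence ratio within a 140 s kinetic read after compound addition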
Large screens that a line does not name were inactive.

O=S(=O)(c1ccc(F)cc1)N1CCCc2nc(-c3ccc(F)cc3)ccc21	none (no result: M1 antag, M1 PAM, CHRM1 agonist)
CN(C)CCOc1ccc(C(C)(C)c2ccccc2)cc1	none
Oc1ccc(Cl)cc1CNCc1ccc(Cl)cc1	TAAR1 agonist 48.8
Cc1ccc2c(CC(=O)Nc3ccc4nc(N5CCOCC5)sc4c3)coc2c1	none
Cc1cc(C)c[n+](CC(=O)c2ccc(-c3ccccc3)cc2)c1	M1 antag 36
Cc1cc2c(c(=O)o1)[C@@]1(C(=O)N(C)c3ccccc31)C1=C(CC3(CCCCC3)OC1=O)O2	none (no result: M1 antag, M1 PAM, CHRM1 agonist)
CCOc1ccccc1-n1c(SCC(=O)NC)nnc1-c1ccco1	none
O=C(NCC1CCN(C(=O)C(=O)c2cc3ccccc3o2)CC1)c1ccncc1	none (no result: M1 antag, M1 PAM, CHRM1 agonist)
CCCN1CCN(CCCNC(=O)c2cc3c(=O)oc4ccc(C)cc4c3s2)CC1	CHRM1 agonist 21
COc1ccc(F)cc1C(=O)C1CCCN(Cc2c(C)n(C)n(-c3ccccc3)c2=O)C1 (stereo unspecified)	M1 antag 36
CCCN(CCC)C(=O)c1ccc2c(c1)N(CC)C(=O)c1ccccc1S2(=O)=O	M1 antag 42.0
CCCCN1/C(=C/c2ccc3ccccc3[n+]2CC)Sc2ccccc21	M1 antag 44.3, CHRM1 agonist 26.1 (no result: TAAR1 agonist, TAAR1 antagonist)
COc1ccc(CN(CCNC(=O)CCCCC(=O)NCCN(Cc2ccc(OC)cc2)C(C)C)C(C)C)cc1	M1 antag 73.5
CC(C)CNC(=O)N1c2ccccc2Sc2ccccc21	none
Cc1nnsc1C(=O)NC1CCCc2c1cnn2-c1ccc(F)cc1F (stereo unspecified)	M1 antag 31
CCCSc1nc(N)c(C#N)c(-c2ccc(C)cc2)c1C#N	TAAR1 antagonist 54
O=C(Nc1ccn(CCCN2CCN(c3ncccn3)CC2)c(=O)n1)OCc1ccccc1	M1 antag 22
Cc1cc(C(=O)NC2CCCc3c2cnn3-c2cccc(C)c2C)n(C)n1 (stereo unspecified)	M1 antag 34
C=CCNc1nc(NCCCN2CCCC2=O)c2sc(-c3ccccc3)cc2n1	none
Cc1nn(C(C)C)c(C)c1CN1CCC(C(=O)Nc2cccc(-c3cccc(F)c3)c2)CC1	none
COc1ccccc1C(=O)N1CCN(C(=O)[C@@H](Cc2ccccc2)NC(=O)[C@H]2O[C@@H](n3cnc(C(N)=O)n3)[C@H](O)[C@@H]2O)CC1	none (no result: M1 antag, M1 PAM, CHRM1 agonist)
CC(=O)N1CCN(C(=O)COC(=O)CNC(=O)c2ccccc2C)CC1	none
CCCCN1CC(COCc2ccccc2)Oc2cccc(Sc3ccc(OC)c(OC)c3)c2S1(=O)=O (stereo unspecified)	none (no result: M1 antag, M1 PAM, CHRM1 agonist)
CC(C)C(=O)Nc1ccc2c(c1)nc(CCN1CCN(c3ccccc3)CC1)n2C	M1 antag 45
COc1ccc(-c2coc3c(C(=O)Nc4cc(OC)c(OC)c(OC)c4)cccc23)c(C)c1	M1 antag 45, TAAR1 antagonist 63
CN1C(=O)[C@@]2(C3=C(CCCC3=O)OC3=C2C(=O)OC2(CCCCC2)C3)c2ccccc21	none (no result: M1 antag, M1 PAM, CHRM1 agonist)
CCOC(=O)[C@]12CCC=C1N(CCC1=CCCCC1)C(=O)[C@H](CC(=O)N1CCSCC1)C2	none (no result: M1 antag, M1 PAM, CHRM1 agonist)
COc1ccc2cc1Oc1ccc(cc1)C[C@H]1c3c(cc(OC)c4c3Oc3c(ccc5c3[C@H](C2)N(C)CC5)O4)CCN1C	none (no result: TAAR1 agonist, TAAR1 antagonist)
CC(=O)Nc1ccc(S(=O)(=O)N(C)c2ccc(OCC(=O)Nc3ccccc3C(C)=O)cc2)cc1	M1 antag 36, TAAR1 antagonist 55
O=S(=O)(c1cccc2cnccc12)N1CCCNCC1	none (no result: TAAR1 agonist, TAAR1 antagonist)
CCCN(CC(=O)Nc1ccccc1OC)C(=O)c1ccc2[nH]c3c(c2c1)CC(C)CC3 (stereo unspecified)	TAAR1 antagonist 51
CC(C)c1ccccc1NC(=O)Nc1nc(C(N)Cc2ccc(C(F)(F)F)cc2)cs1 (stereo unspecified)	TAAR1 agonist 38.0
COc1ccc(CC(N)c2csc(NC(=O)NCCc3ccccc3)n2)cc1 (stereo unspecified)	TAAR1 agonist 38.1
FC(F)Sc1ccc(-n2cc(-c3ccccc3)[n+]3c2CCC3)cc1	M1 antag 70
CCc1cc2c(nc1CC)CCCN2S(=O)(=O)c1cccs1	none (no result: M1 antag, M1 PAM, CHRM1 agonist)
O=C(NC(=S)Nc1ccccc1C(=O)O)c1ccc2ccccc2c1	none
CCN1CCN(c2ccc(S(=O)(=O)N3CCOCC3)cc2NC(=O)c2ccccc2OC(F)F)CC1	CHRM1 agonist 20
COc1ccc(-c2ccc(C(=O)NCc3ccncc3)c3occc23)c(C)c1	M1 antag 42
CCN(c1ccccc1)S(=O)(=O)c1cc(NC(=O)CN2CCN(C)CC2)ccc1Cl	none
O=C(C[n+]1ccccc1)c1ccc(NC(=O)c2ccccc2)cc1	none
CCN(CC(=O)Nc1ccc2c(c1)OCCO2)C(=O)/C=C/c1ccc(OC)cc1OC	none
COc1c(F)c(F)c(C(=O)Nc2ccc(N3CCN(Cc4ccccc4)CC3)cc2)c(F)c1F	M1 antag 47.3
Cn1c(=O)c2[nH]c(COc3ccc(C(C)(C)C)cc3)nc2n(C)c1=O	M1 antag 39 (no result: TAAR1 agonist, TAAR1 antagonist)
O=C(Cc1ccc(S(=O)(=O)N2CCOCC2)s1)N1CCN(c2cccc(C(F)(F)F)c2)CC1	M1 antag 38.3 (no result: TAAR1 agonist, TAAR1 antagonist)
Cc1onc(-c2ccccc2)c1C(=O)NC(=S)NNC(=O)c1ccco1	CHRM1 agonist 17.0
CCC1CCCCN1CCCNC(=O)CSc1nc2nc(C)c(Cc3ccccc3)c(C)n2n1 (stereo unspecified)	M1 antag 25
COc1ccccc1CN1CC(C(=O)NCCN(C)CCc2ccccc2)CCC1=O (stereo unspecified)	TAAR1 agonist 38.8
CC(C)=CCc1c(O)ccc(C(=O)Cc2ccccc2)c1O	TAAR1 agonist 40
Cc1cccc(OCC(=O)NNc2c3ccccc3nc3ccccc23)c1	TAAR1 antagonist 60.5
CC1(NC(=S)Nc2ccc(NC(=S)NC3(C)CCS(=O)(=O)C3)cc2)CCS(=O)(=O)C1 (stereo unspecified)	CHRM1 agonist 17
COc1cc(C(=O)NCCCN2CCCC2=O)cc(Br)c1OCc1ccccc1	none
CCNc1nc(NC(C)C)nc(-c2ccncc2)n1	none (no result: TAAR1 agonist, TAAR1 antagonist)
C=CCn1c(/N=C/c2ccc(N(C)C)cc2)nc2ccccc21	none
O=c1[nH]c2ccc(NC(=S)NCCc3ccccc3)cc2[nH]1	TAAR1 agonist 41
COCCn1nnnc1C(c1cccc(OC)c1OC)N1CCN(C(=O)c2ccco2)CC1 (stereo unspecified)	none
Cn1cc(C(=O)c2ccc(Cl)cc2)cc1-c1nc2ccccc2n1C	M1 antag 24
CCN1CCC(O)(/C=C/c2ccc(C(C)C)cc2)C(C(=O)/C=C/c2ccc(C(C)C)cc2)C1 (stereo unspecified)	TAAR1 agonist 40
O=C(Nc1ccc(F)cc1)C(c1cccc(F)c1)N1CCN(C(=O)c2ccco2)CC1 (stereo unspecified)	none (no result: M1 antag, M1 PAM, CHRM1 agonist)
Cn1c(Cc2ccccc2)nnc1SCC(=O)c1ccc(Br)s1	M1 antag 21.6
COc1ccccc1CNc1nc(NCC2CC2)nc2ccsc12	none
